# Experimental data from publication PMC5824357 (RNA, 2018).
# Where two headings read alike, the source gives them in different places. Ends that are not written are not given here. λN = λN tag that binds BoxB hairpins, for tethering; HA = not defined here
# What was measured:
# [1] = target: Dm CN9BD–CAF40 complex (Drosophila melanogaster) (UniProt Q7JVP2); experiment: ITC
# [2] = tested on: F-Luc-5BoxB mRNA; experiment: Tethering assay in S2 cells, F-Luc-5BoxB reporter; format: cell-based, Drosophila melanogaster; settings: for repression/degradation activity in tethering: λN-HA-tagged, S2 cells, harvested 3 days after transfection
# [3] = target: GST-tagged Hs CAF40 (ARM domain) (human, UniProt Q92600); experiment: pull-down
# [4] = target: T1, Hs NOT1 CN9BD–CAF40 complex (human, UniProt A5YKK6;Q92600); experiment: pull-down
# [5] = tested on: F-Luc-5BoxB-A95C7-HhR; experiment: Tethering assay in S2 cells, F-Luc-5BoxB-A95C7-HhR reporter; format: cell-based, Drosophila melanogaster
# [6] = tested on: Dm NOT1-CN9BD–CAF40 complex; experiment: In vitro MBP pull-down, Dm CN9BD–CAF40; format: binding, Drosophila melanogaster; settings: MBP-tagged proteins, amylose resin, 50 mM HEPES pH 7.5, 200 mM NaCl, 2 mM DTT, 1 h; SDS-PAGE, Coomassie
# In short: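 Proteins were expressed in E. coli BL21 (DE3) Star overnight at 20°C. Tethered-protein constructs carried an N-terminal MBP tag and were purified by amylose resin, anion exchange and gel filtration. MBP (20 µg, negative control) or MBP fusion (40 µg) was incubated 1 h with equimolar purified CCR4–NOT modules plus amylose resin. Beads were washed five times and eluted with 25 mM maltose. Eluates were TCA-precipitated and analysed by SDS-PAGE/Coomassie.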
# [7] = target: T2, Hs CAF40 (ARM domain, residues R19–E285) (human, UniProt Q92600 19-285); experiment: crystal structure
# [8] = target: T2, Hs CAF40 (ARM domain, residues R19–E285); experiment: crystal structure; remark: listed apart in the source
# [9] = target: T1, Hs NOT1 CN9BD–CAF40 complex; experiment: crystal structure
# T1 sequence (Q92600 19-285, one chain of several): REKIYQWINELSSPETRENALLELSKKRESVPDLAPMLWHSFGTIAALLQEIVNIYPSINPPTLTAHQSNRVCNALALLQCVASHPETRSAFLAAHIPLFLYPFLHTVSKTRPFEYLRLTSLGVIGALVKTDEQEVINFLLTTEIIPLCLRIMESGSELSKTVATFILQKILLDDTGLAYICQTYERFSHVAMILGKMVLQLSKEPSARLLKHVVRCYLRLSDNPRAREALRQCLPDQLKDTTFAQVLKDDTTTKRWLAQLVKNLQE
# T2 sequence (Q92600 19-285): as the sequence (Q92600 19-285, one chain of several) above
# GST-tagged Hs CAF40 (ARM domain), sequence (Q92600 19-285): as the sequence (Q92600 19-285, one chain of several) above
molecule,measurement,setting,value
Bam CBM peptide (residues D13–E36) (from UniProt P22745 13-36),Kd,[1],183 nM
"fragment D13–E36 fused to GST: λN-HA-GST-Bam 13–36 ({λN-HA-GST}-DDQQLDHNFKQMEEHLALMVEGNE; reading uncertain; UniProt P22745 13-36, looked up, fragment)",repression/degradation activity in tethering,[2],sufficient to induce the repression and degradation of the F-Luc-5BoxB mRNA to a similar extent as full-length Bam
DDQQLDHNFKQMEEHLALMVEGNE (domain or fragment) [MBP-tagged Bam CBM],binding result,[3],binds
same,binding result,[4],binds
"Bam-N: Bam N-terminal fragment, residues 1–140 (protein, UniProt P22745 1-140, looked up, fragment) MLNARDVCPEGNDDQQLDHNFKQMEEHLALMVEGNENEDPRKATCEYEDTNEDGATCTSGVLSEIQENFGRLRLCDVTAPLLEFHGLDCLQQIQKRSRHFAFDGSPAKKSRSGGVLVTGPKQKQLQKENVWNRKSKGSAS",repression of deadenylation-resistant reporter,[5],repressed the expression of this reporter in S2 cells
same,F-Luc-5BoxB mRNA degradation in DCP2-depleted cells,"[2]; DCP2 knockdown, DCP2 E361Q overexpressed",impaired
same,F-Luc activity in DCP2-depleted cells,"[2]; DCP2 knockdown, DCP2 E361Q overexpressed, F-Luc activity",not restored
same,F-Luc-5BoxB mRNA degradation after NOT1 depletion,[2]; NOT1-depleted S2 cells,partially suppressed degradation of F-Luc-5BoxB mRNA
same,repression/degradation activity in tethering,[2],retained the activity of the full-length protein
"ΔCBM: Bam Δ13–36 (protein, left off: MBP, N-terminal, kept) MLNARDVCPEGNNEDPRKATCEYEDTNEDGATCTSGVLSEIQENFGRLRLCDVTAPLLEFHGLDCLQQIQKRSRHFAFDGSPAKKSRSGGVLVTGPKQKQLQKENVWNRKSKGSASADNIEKLPITIEKLHMIGLHGDCLEHNAVLRLMNLFRSLHDHLTADLGFSRQNSMPSDYLFDMPVKSTMPKSLNVRYQLQVLCTKVERFLVQQRRTLEANRHFDFEKYDECDKLLKGFASYLDNFKLLLKPKMRNRNGNSGSNADKFHTQRMERLLIGLRDWIKAAHLSVHVFNWEMDLEHRYSGAMTESHKSLNERAILLSGAELRAAEARGISAEDLFIAQRYKLGGPIYCVLEQHEFLSALIANPETYFPPSVVAICGPQKLGAVSMEQPSASEEEFEETEEVPSSPPRHTGRVPRFRS",repression/degradation activity in tethering,[2],sufficient to abolish the repressive activity of Bam
same,interaction in pull-down,[6],abolished the interaction with the Dm CN9BD–CAF40 module in vitro
Hs NOT1 CN9BD (residues V1351–L1588) (domain or fragment) VPPQPQYSYHDINVYSLAGLAPHITLNPTIPLFQAHPQLKQCVRQAIERAVQELVHPVVDRSIKIAMTTCEQIVRKDFALDSEESRMRIAAHHMMRNLTAGMAMITCREPLLMSISTNLKNSFASALRTASPQQREMMDQAAAQLAQDNCELACCFIQKTAVEKAGPEMDKRLATEFELRKHARQEGRRYCDPVVLTYQAERMPEQIRLKVGGVDPKQLAVYEEFARNVPGFLPTNDL,binding result,[7],binds
DDQQLDHNFKQMEEHLALMVEGNE [Bam CBM peptide (residues D13–E36)],binding result,[8],binds
same,binding result,[9],binds
MBP-tagged full-length Bam (natural protein) MLNARDVCPEGNDDQQLDHNFKQMEEHLALMVEGNENEDPRKATCEYEDTNEDGATCTSGVLSEIQENFGRLRLCDVTAPLLEFHGLDCLQQIQKRSRHFAFDGSPAKKSRSGGVLVTGPKQKQLQKENVWNRKSKGSASADNIEKLPITIEKLHMIGLHGDCLEHNAVLRLMNLFRSLHDHLTADLGFSRQNSMPSDYLFDMPVKSTMPKSLNVRYQLQVLCTKVERFLVQQRRTLEANRHFDFEKYDECDKLLKGFASYLDNFKLLLKPKMRNRNGNSGSNADKFHTQRMERLLIGLRDWIKAAHLSVHVFNWEMDLEHRYSGAMTESHKSLNERAILLSGAELRAAEARGISAEDLFIAQRYKLGGPIYCVLEQHEFLSALIANPETYFPPSVVAICGPQKLGAVSMEQPSASEEEFEETEEVPSSPPRHTGRVPRFRS,binding result,[4],binds
"Bam-C: Bam C-terminal fragment, residues 141–442 (protein, UniProt P22745 141-442, looked up, fragment) ADNIEKLPITIEKLHMIGLHGDCLEHNAVLRLMNLFRSLHDHLTADLGFSRQNSMPSDYLFDMPVKSTMPKSLNVRYQLQVLCTKVERFLVQQRRTLEANRHFDFEKYDECDKLLKGFASYLDNFKLLLKPKMRNRNGNSGSNADKFHTQRMERLLIGLRDWIKAAHLSVHVFNWEMDLEHRYSGAMTESHKSLNERAILLSGAELRAAEARGISAEDLFIAQRYKLGGPIYCVLEQHEFLSALIANPETYFPPSVVAICGPQKLGAVSMEQPSASEEEFEETEEVPSSPPRHTGRVPRFRS",repression/degradation activity in tethering,[2],strongly impaired
